# Measurements published in ChEMBL document CHEMBL1153402, “Pyrido[2,3-e]-1,2,4-triazolo[4,3-a]pyrazin-1-one as a new scaffold to develop potent and selective human A3 adenosine receptor antagonists. Synthesis, pharmacological evaluation, and ligand-receptor modeling studies” (J Med Chem, 2009).
# Columns and labels:
# Adenosine receptor A2a [1] = molecular target: T1, Adenosine receptor A2a (Homo sapiens, UniProt P29274); test: Displacement of [3H]NECA from human cloned adenosine A2A receptor expressed in CHO cells; format: cell-based
# [2] = molecular target: T2, Adenosine receptor A1 (Homo sapiens) (UniProt P30542); test: Displacement of [3H]DPCPX from human cloned adenosine A1 receptor expressed in CHO cells at 10 uM; format: cell-based
# T2 sequence (whole entry): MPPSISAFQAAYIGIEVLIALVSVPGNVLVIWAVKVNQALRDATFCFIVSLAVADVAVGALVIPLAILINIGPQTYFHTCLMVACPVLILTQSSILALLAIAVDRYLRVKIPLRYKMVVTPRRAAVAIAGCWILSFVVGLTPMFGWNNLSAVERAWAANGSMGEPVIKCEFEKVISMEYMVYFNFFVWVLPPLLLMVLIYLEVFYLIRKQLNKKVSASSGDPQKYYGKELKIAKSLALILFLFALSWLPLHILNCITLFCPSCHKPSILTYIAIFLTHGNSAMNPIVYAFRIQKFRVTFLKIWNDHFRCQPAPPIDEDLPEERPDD
# Procedure, shortened: (§1)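 CHO cell membranes stably expressing hA1 or hA2A; radioligands [3H]DPCPX (hA1, Kd 3 nM) and [3H]NECA (hA2A, Kd 30 nM). IC50 from five displacer concentrations in triplicate, nonlinear regression; Ki by Cheng–Prusoff; four separate assays. Single-point values as percent inhibition of specific binding at 10 μM.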
# Adenosine receptor A1 [3] = molecular target: T3, Adenosine receptor A1 (Bos taurus, UniProt P28190); test: Displacement of [3H]DPCPX from bovine brain cortical membrane adenosine A1 receptor
# T3 sequence (P28190 whole entry): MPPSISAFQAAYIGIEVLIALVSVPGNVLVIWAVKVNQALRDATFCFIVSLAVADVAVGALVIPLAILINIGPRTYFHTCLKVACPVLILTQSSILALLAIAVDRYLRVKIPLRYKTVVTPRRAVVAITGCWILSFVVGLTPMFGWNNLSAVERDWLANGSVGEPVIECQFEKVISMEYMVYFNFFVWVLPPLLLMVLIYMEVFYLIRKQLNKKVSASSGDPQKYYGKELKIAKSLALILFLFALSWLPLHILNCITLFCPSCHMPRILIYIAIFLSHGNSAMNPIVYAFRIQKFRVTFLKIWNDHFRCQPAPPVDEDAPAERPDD
# Adenosine receptor A3 = molecular target: T4, Adenosine receptor A3 (Homo sapiens, UniProt P0DMS8); test: Displacement of [125I]AB-MECA from human cloned adenosine A3 receptor expressed in CHO cells; format: cell-based
# T4 sequence (P0DMS8 whole entry): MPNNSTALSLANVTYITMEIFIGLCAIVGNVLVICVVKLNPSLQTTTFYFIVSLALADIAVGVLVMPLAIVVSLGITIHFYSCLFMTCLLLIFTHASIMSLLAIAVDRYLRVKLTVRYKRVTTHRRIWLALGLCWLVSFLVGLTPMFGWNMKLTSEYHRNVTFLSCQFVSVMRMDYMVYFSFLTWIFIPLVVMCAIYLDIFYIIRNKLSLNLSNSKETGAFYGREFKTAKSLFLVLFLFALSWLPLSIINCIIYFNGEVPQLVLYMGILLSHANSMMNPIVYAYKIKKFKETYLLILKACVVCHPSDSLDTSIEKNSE
# [4] = Displacement of [3H]CGS 21680 from bovine striatal membrane adenosine A2A receptor; set-up: species or system Bos taurus
# Bos taurus [5] = species: Bos taurus; test: Displacement of [3H]CGS 21680 from bovine striatal membrane adenosine A2A receptor at 20 uM
# Procedure, shortened: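 IC50 from five concentrations in triplicate, nonlinear regression; Ki via Cheng–Prusoff from four assays. Single-point values as percent inhibition at 20 μM.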
# [6] = molecular target: T5, Adenosine receptor A1 (Bos taurus) (UniProt P28190); test: Displacement of [3H]DPCPX from bovine brain cortical membrane adenosine A1 receptor at 20 uM
# T5 sequence (whole entry): T3 sequence (P28190 whole entry)
# Procedure, shortened: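 Bovine cerebral cortical membranes; [3H]DPCPX displacement (Kd 0.3 nM). IC50 from five displacer concentrations in triplicate; Ki by Cheng–Prusoff, mean of four assays.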
# [7] = molecular target: T6, Adenosine receptor A3 (Homo sapiens) (UniProt P0DMS8); test: Displacement of [125I]AB-MECA from human cloned adenosine A3 receptor expressed in CHO cells at 1 uM; format: cell-based
# T6 sequence (whole entry): T4 sequence (P0DMS8 whole entry)
# Procedure, shortened: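 IC50 from five displacer concentrations, each in triplicate, by nonlinear regression; Ki by Cheng–Prusoff. Ki as mean of four separate assays, each in triplicate; single-point values as percent inhibition of specific binding at 1 μM.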
# Bos taurus [8] = species: Bos taurus; test: Displacement of [3H]CGS 21680 from bovine striatal membrane adenosine A2A receptor at 10 uM
# [9] = molecular target: T5, Adenosine receptor A1 (Bos taurus); test: Displacement of [3H]DPCPX from bovine brain cortical membrane adenosine A1 receptor at 10 uM
# Adenosine receptor A2a [10] = molecular target: T1, Adenosine receptor A2a; test: Displacement of [3H]NECA from human cloned adenosine A2A receptor expressed in CHO cells at 10 uM; format: cell-based; procedure, shortened: as §1
# Adenosine receptor A1 [11] = molecular target: T7, Adenosine receptor A1 (Homo sapiens, UniProt P30542); test: Displacement of [3H]DPCPX from human cloned adenosine A1 receptor expressed in CHO cells; format: cell-based
# T7 sequence (P30542 whole entry): T2 sequence (whole entry)
# T1 sequence (P29274 whole entry): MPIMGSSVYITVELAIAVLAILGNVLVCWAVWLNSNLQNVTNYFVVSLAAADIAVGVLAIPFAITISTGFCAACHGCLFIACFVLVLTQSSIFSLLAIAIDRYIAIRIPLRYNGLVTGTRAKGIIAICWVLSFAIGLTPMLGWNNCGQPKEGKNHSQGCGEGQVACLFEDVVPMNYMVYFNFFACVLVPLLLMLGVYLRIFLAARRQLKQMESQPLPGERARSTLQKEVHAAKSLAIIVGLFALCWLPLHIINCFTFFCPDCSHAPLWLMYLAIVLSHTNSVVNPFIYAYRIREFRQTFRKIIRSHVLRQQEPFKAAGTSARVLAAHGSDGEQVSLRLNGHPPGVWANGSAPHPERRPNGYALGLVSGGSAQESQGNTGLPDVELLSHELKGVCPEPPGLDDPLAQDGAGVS
smiles,measurement,setting,value
O=c1n(-c2ccccc2)nc2c(NC3CCCCC3)nc3ncccc3n12,Ki,Adenosine receptor A2a [1],211 nM
same,Activity,[2],37%
same,Ki,Adenosine receptor A1 [3],0.38 nM
same,Ki,Adenosine receptor A3,15.5 nM
same,Ki,[4],199 nM
O=C(O)c1ccc(-n2nc3c(=O)[nH]c4ncccc4n3c2=O)cc1,Activity,Bos taurus [5],7%
same,Activity,[6],30%
same,Activity,[7],0%
COc1ccc(-n2nc3c(NC(=O)c4ccccc4)nc4c([N+](=O)[O-])cccc4n3c2=O)cc1,Activity,Bos taurus [8],15%
same,Activity,[9],35%
COc1ccc(-n2nc3c(N(C(=O)c4ccccc4)C(=O)c4ccccc4)nc4ncccc4n3c2=O)cc1,Activity,Bos taurus [5],0%
same,Activity,Adenosine receptor A2a [10],0%
same,Activity,[6],17%
same,Activity,[2],0%
same,Ki,Adenosine receptor A3,7.75 nM
COc1ccc(-n2nc3c(N(C(=O)c4ccccc4)C(=O)c4ccccc4)nc4c([N+](=O)[O-])cccc4n3c2=O)cc1,Activity,Bos taurus [8],0%
same,Activity,[9],20%
O=C(Nc1nc2ncccc2n2c(=O)n(-c3ccccc3)nc12)c1ccccc1,Ki,Adenosine receptor A2a [1],2240 nM
same,Activity,[2],8%
same,Ki,Adenosine receptor A1 [3],152 nM
same,Ki,Adenosine receptor A3,70.3 nM
same,Ki,[4],7100 nM
Nc1nc2ncccc2n2c(=O)n(-c3ccc(O)cc3)nc12,Ki,Adenosine receptor A1 [3],112 nM
same,Ki,Adenosine receptor A3,1340 nM
same,Ki,[4],832 nM
Nc1nc2ncccc2n2c(=O)n(-c3ccc(F)cc3)nc12,Ki,Adenosine receptor A1 [3],181 nM
same,Ki,Adenosine receptor A3,490 nM
same,Ki,[4],1510 nM
COc1ccc(-n2nc3c(=O)[nH]c4ncccc4n3c2=O)cc1,Activity,Bos taurus [5],0%
same,Ki,Adenosine receptor A1 [11],114 nM
same,Activity,[6],26%
same,Ki,Adenosine receptor A3,3.3 nM
O=C(c1ccccc1)N(C(=O)c1ccccc1)c1nc2c([N+](=O)[O-])cccc2n2c(=O)n(-c3ccccc3)nc12,Activity,[7],27%
same,Activity,Bos taurus [8],0%
same,Activity,[9],39%
O=c1n(-c2ccccc2)nc2c(NC3CCCC3)nc3ncccc3n12,Ki,Adenosine receptor A2a [1],208 nM
same,Activity,[2],36%
same,Ki,Adenosine receptor A1 [3],0.47 nM
same,Ki,Adenosine receptor A3,8.4 nM
same,Ki,[4],510 nM
O=c1[nH]c2c([N+](=O)[O-])cccc2n2c(=O)n(-c3ccccc3)nc12,Ki,Adenosine receptor A3,279 nM
COc1ccc(-n2nc3c(N)nc4ncccc4n3c2=O)cc1,Ki,Adenosine receptor A1 [3],1100 nM
same,Ki,Adenosine receptor A3,158 nM
same,Ki,[4],413 nM
O=c1n(-c2ccccc2)nc2c(NC3CCCC3)nc3c([N+](=O)[O-])cccc3n12,Ki,Adenosine receptor A3,116 nM
O=c1[nH]c2c([N+](=O)[O-])cccc2n2c(=O)n(-c3ccc(O)cc3)nc12,Activity,[7],21%
CCOC(=O)c1ccc(-n2nc3c(=O)[nH]c4ncccc4n3c2=O)cc1,Activity,Bos taurus [5],0%
same,Activity,[6],16%
same,Activity,[7],0%
